The results in this text go back to ChEMBL document CHEMBL3407337, “Molecular design, synthesis and biological research of novel pyridyl acridones as potent DNA-binding and apoptosis-inducing agents” (Eur J Med Chem, 2015).

Active and inactive are the calls of the source. No cut-off for these calls is given here.

Assay [1] has as its system K562. Put plainly: Induction of apoptosis in human K562 cells assessed as late apoptotic cells at 1 uM after 48 hrs by annexin V/PI staining based flow cytometry (reference value: 0.26 %). Type of assay: functional.
Assay [2] relates to K562. The assay can be described thus: Induction of apoptosis in human K562 cells assessed as early apoptotic cells at 2.5 uM after 48 hrs by annexin V/PI staining based flow cytometry (reference value: 3.89 %). The class given is functional.
Assay [3] deals with K562. The assay can be described thus: Induction of apoptosis in human K562 cells assessed as late apoptotic cells at 2.5 uM after 48 hrs by annexin V/PI staining based flow cytometry (reference value: 0.26 %). Type of assay: functional.
The subject of assay [4] is K562. The assay can be described thus: Induction of apoptosis in human K562 cells after 48 hrs by annexin V/PI staining based flow cytometry. Type of assay: functional, cell-based.
Assay [5] has as its system K562. The assay can be described thus: Induction of apoptosis in human K562 cells assessed as cleavage of caspase-9 at 1 uM after 36 hrs by Western blot analysis. Type of assay: functional, cell-based. The method in brief:
(§1)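 K562 cells in 6 cm dishes treated 36 h at various concentrations. Cells lysed on ice for 0.5 h and spun at 20,000 g. Protein measured by BCA. Lysates run on 12% SDS-PAGE and transferred to PVDF. Membranes blocked in 5% milk and probed overnight at 4 °C with primary antibody against cleaved caspase-9, -7, -3, cleaved PARP or Bcl-XL.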

In assay [6] the test system is K562. Put plainly: Induction of apoptosis in human K562 cells assessed as cleavage of caspase-7 at 1 uM after 36 hrs by Western blot analysis. The class given is functional, cell-based. A digest of the protocol:
as §1

For assay [7], the system named is K562. Put plainly: Induction of apoptosis in human K562 cells assessed as cleavage of PARP at 1 uM after 36 hrs by Western blot analysis. Type of assay: functional, cell-based. The method in brief:
as §1

Assay [8] deals with K562. The assay can be described thus: Induction of apoptosis in human K562 cells assessed as reduction in Bcl-XL protein expression at 1 uM after 36 hrs by Western blot analysis. Type of assay: functional, cell-based. A digest of the protocol: as §1
The test system of a further assay is NCI-H520. The assay can be described thus: Antiproliferative activity against human NCI-H520 cells after 48 hrs by MTT assay. The class given is functional, cell-based. Particulars: NCI-H520, 48 h. A digest of the protocol: (§2)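 Adherent lines seeded at 6×10^3 cells/well and allowed 12 h attachment. Media: NCI-H520 and HeLa RPMI-1640; HepG2, MCF-7, CNE-2, A375, A172 and U118-MG DMEM; U251 MEM-EBSS; all with 10% FBS, 37 °C, 5% CO2. Dosed 48 h at final 50, 25, 10, 1 and 0.1 μM. MTT 4 h, formazan dissolved in DMSO, A490. IC50 from the dose series.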

The subject of a further assay is U-251. The assay can be described thus: Antiproliferative activity against human U251 cells after 48 hrs by MTT assay. The class given is functional, cell-based. To be noted: U-251, 48 h. A digest of the protocol:
as §2

For a further assay, the system named is A-375. Put plainly: Antiproliferative activity against human A375 cells after 48 hrs by MTT assay. The class given is functional, cell-based. To be noted: A-375, 48 h. A digest of the protocol: as §2
Assay [9] is described as follows: Antiproliferative activity against human A172 cells after 48 hrs by MTT assay. Type of assay: functional, cell-based. To be noted: A 172, 48 h. A digest of the protocol:
as §2

A short description of assay [10]: Antiproliferative activity against human CNE2 cells after 48 hrs by MTT assay. The class given is functional, cell-based. Particulars: CNE-2, 48 h. The method in brief: as §2
Assay [11] can be described thus: Antiproliferative activity against human U118MG cells after 48 hrs by MTT assay. Type of assay: functional, cell-based. To be noted: U-118-MG. A digest of the protocol:
as §2

The subject of a further assay is HepG2. The assay can be described thus: Antiproliferative activity against human HepG2 cells after 48 hrs by MTT assay. The class given is functional, cell-based. Particulars: HepG2, 48 h. The method in brief: as §2
A further assay relates to MCF7. Put plainly: Antiproliferative activity against human MCF7 cells after 48 hrs by MTT assay. The class given is functional, cell-based. Particulars: MCF7, 48 h. The method in brief: as §2
The test system of a further assay is Calf thymus DNA. The assay can be described thus: Binding affinity to calf thymus DNA at 10 uM after 5 mins by fluorescence emmission spectroscopic method. To be noted: Bos taurus. Type of assay: nucleic-acid assay. The method in brief:
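Compound at final 10 μM in 5 mM Tris-HCl, 50 mM NaCl, pH 7.2. ct DNA added to final 0–100 μM. Incubated 5 min. Emission recorded with excitation 425 nm. F/F0 plotted against [DNA]/[compound].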

The species entered for a further assay is Bos taurus. Put plainly: Displacement of ethidium bromide from calf thymus DNA assessed as quenching constant up to 30 uM after 5 mins by competitive binding fluorescence method. The method in brief: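 EB final 10 μM with ct DNA 40 μM in Tris-HCl/50 mM NaCl, pH 7.2. Compound added at final 0, 5, 10, 20 and 30 μM. Incubated 5 min, excitation 366 nm, emission near 600 nm. Quenching constant from the Stern–Volmer fit F0/F = 1 + K[Q].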

Assay [12] deals with T1, DNA topoisomerase 1 (Homo sapiens) (UniProt P11387).
T1 sequence (whole entry): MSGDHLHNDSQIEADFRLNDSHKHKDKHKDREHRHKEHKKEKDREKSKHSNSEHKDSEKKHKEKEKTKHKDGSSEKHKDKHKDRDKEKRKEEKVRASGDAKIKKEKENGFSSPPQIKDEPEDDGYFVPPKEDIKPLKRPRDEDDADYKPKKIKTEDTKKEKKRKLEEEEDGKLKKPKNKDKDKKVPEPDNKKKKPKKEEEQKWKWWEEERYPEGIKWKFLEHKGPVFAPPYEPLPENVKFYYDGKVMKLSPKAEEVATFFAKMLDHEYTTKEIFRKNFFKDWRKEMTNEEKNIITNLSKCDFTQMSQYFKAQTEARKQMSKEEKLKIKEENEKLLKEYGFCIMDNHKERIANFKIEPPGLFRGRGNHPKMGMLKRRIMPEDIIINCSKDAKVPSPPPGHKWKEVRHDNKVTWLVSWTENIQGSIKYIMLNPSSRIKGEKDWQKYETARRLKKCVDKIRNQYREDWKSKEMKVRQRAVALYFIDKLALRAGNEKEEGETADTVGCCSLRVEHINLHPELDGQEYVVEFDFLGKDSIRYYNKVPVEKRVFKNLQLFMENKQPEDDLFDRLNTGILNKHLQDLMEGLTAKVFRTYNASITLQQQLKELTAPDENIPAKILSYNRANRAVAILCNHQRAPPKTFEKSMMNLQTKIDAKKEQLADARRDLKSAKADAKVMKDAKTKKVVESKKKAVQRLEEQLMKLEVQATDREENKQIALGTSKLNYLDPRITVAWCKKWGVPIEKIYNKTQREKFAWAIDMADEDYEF
Put plainly: Inhibition of recombinant human Topo1-mediated relation of supercoiled pBR322 DNA at 50 uM after 30 mins by agarose gel electrophoresis. A digest of the protocol: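 pBR322 at 100 ng with 1.0 unit recombinant human topo I. Incubated 30 min at 37 °C in 35 mM Tris-HCl pH 8.0, 5 mM MgCl2, 72 mM KCl, 0.01% BSA, 2 mM spermidine and 5 mM DTT. Run on 1% agarose in TAE at 100 V for 25 min. EB-stained gel viewed under UV.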

Assay [13] deals with K562. The assay can be described thus: Induction of apoptosis in human K562 cells assessed as late apoptotic cells at 0.05 uM after 48 hrs by annexin V/PI staining based flow cytometry (reference value: 0.26 %). The class given is functional.
Assay [14] deals with K562. The assay can be described thus: Induction of apoptosis in human K562 cells assessed as early apoptotic cells at 0.25 uM after 48 hrs by annexin V/PI staining based flow cytometry (reference value: 3.89 %). The class given is functional.
Assay [15] has as its system K562. The assay can be described thus: Induction of apoptosis in human K562 cells assessed as late apoptotic cells at 0.25 uM after 48 hrs by annexin V/PI staining based flow cytometry (reference value: 0.26 %). Type of assay: functional.
In assay [16] the test system is K562. The assay can be described thus: Induction of apoptosis in human K562 cells assessed as late apoptotic cells at 0.5 uM after 48 hrs by annexin V/PI staining based flow cytometry (reference value: 0.26 %). Type of assay: functional.

In the case of `Cc1cccc2c(=O)c3c(NCc4ccncc4)ccc(C(=O)NCCN(C)C)c3[nH]c12`, the Activity in the assay with K562 [1] was 7.54%; with K562 [2], 54.93%; in the assay on K562 [3] it was 20.24%; in the assay with K562 [4] it was “Dose-dependent effect”; with K562 [13], 0.49%; in the assay with K562 [14], 15.64%. The Activity was 1.08% in the assay on K562 [15] and 2.13% with K562 [16]. Moreover, the result in the assay with K562 [5], in the assay with K562 [6], in the assay on K562 [7], in the assay on K562 [8] and in the assay with Calf thymus DNA was Active. For the same compound, the IC50 with NCI-H520 amounted to 1030 nM; in the assay on U-251, 790 nM; in the assay with A-375, 160 nM; in [9] it was 2200 nM; in assay [10], 980 nM; in assay [11], 1080 nM. The IC50 worked out at 320 nM in the assay on HepG2 and 2550 nM in the assay with MCF7. The Kq in the assay listed under Bos taurus turned out to be 1 ×10⁴ /M. Also, in [12], the inhibition result is “Active”.
